Measured values taken from ChEMBL document CHEMBL4411336, “2-Aminothiazole Derivatives as Selective Allosteric Modulators of the Protein Kinase CK2. 2. Structure-Based Optimization and Investigation of Effects Specific to the Allosteric Mode of Action” (J Med Chem, 2019).
Active and inactive are the calls of the source. No cut-off for these calls is given here.

Legend:
786-0 [1] = experiment: Growth inhibition of human 786-0 cells at 25 uM after 24 hrs by MTT assay relative to control; format: functional; settings: 786-0, 24 h, read-out: GI
[2] = molecular target: T1, Casein kinase II subunit alpha (Homo sapiens, UniProt P68400); experiment: Inhibition of recombinant human GST-tagged CK2alpha in presence of ATP by radiometric kinase assay
Target sequence in this assay (P68400 whole entry): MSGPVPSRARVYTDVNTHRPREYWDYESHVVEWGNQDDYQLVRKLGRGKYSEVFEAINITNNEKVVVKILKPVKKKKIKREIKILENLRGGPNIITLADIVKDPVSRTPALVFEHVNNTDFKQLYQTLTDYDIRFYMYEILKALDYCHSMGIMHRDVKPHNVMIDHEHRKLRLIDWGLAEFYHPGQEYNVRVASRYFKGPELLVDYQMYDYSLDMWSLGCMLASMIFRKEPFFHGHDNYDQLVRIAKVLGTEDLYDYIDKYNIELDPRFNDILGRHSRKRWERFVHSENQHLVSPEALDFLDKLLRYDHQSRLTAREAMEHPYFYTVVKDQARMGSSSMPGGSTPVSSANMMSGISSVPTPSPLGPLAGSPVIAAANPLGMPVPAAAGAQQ

786-0 [3] = experiment: Growth inhibition of human 786-0 cells after 24 hrs by MTT assay; format: functional; settings: 786-0, 24 h
Outline: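 786-O grown in RPMI 1640 with 10% FCS, pen/strep, 37 °C, 5% CO2; assays in medium with 0.1% or 0.5% serum. Cells seeded at 1 × 10^4/well, next day given fresh medium with inhibitor at various concentrations, DMSO (0.25%) control, 24 h. MTT 2 h at 37 °C, SDS/HCl solubilization 4 h, absorbance 570 nm. GI50 by linear interpolation on log[c] scale; at least two independent experiments.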

[4] = molecular target: T1, Casein kinase II subunit alpha; settings: HeLa, 40 uM
Target sequence in this assay (P68400 whole entry, looked up): as the sequence (P68400 whole entry) above

[5] = molecular target: Activin receptor type-1 (Homo sapiens) (UniProt Q04771); experiment: Inhibition of recombinant human catalytic GST-tagged ACVR1 expressed in baculovirus expression system assessed as reduction in enzyme activity at 5 uM in presence of ATP relative to control
[6] = molecular target: Casein kinase I isoform gamma-1 (Homo sapiens) (UniProt Q9HCP0); experiment: Inhibition of recombinant full length human GST-tagged CK1gamma1 expressed in baculovirus expression system assessed as reduction in enzyme activity at 5 uM in presence of ATP relative to control
Casein kinase I isoform gamma-1 (Homo sapiens), sequence (Q9HCP0 whole entry, looked up, canonical isoform): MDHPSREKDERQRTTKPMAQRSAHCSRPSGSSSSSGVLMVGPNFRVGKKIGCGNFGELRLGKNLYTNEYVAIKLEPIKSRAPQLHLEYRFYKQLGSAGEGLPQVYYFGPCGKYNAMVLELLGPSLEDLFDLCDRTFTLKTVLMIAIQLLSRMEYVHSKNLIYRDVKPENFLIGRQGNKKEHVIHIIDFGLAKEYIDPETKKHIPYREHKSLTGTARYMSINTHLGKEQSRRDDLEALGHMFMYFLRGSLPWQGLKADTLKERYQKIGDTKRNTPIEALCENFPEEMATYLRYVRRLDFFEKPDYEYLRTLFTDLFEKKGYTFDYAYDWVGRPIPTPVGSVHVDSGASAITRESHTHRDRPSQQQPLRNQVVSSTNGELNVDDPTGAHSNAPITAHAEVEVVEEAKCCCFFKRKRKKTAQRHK

[7] = molecular target: Glycogen synthase kinase-3 beta (Homo sapiens) (UniProt P49841); experiment: Inhibition of recombinant full length human His-tagged GSK3beta expressed in baculovirus expression system assessed as reduction in enzyme activity at 5 uM in presence of ATP relative to control
Glycogen synthase kinase-3 beta (Homo sapiens), sequence (P49841 whole entry, looked up): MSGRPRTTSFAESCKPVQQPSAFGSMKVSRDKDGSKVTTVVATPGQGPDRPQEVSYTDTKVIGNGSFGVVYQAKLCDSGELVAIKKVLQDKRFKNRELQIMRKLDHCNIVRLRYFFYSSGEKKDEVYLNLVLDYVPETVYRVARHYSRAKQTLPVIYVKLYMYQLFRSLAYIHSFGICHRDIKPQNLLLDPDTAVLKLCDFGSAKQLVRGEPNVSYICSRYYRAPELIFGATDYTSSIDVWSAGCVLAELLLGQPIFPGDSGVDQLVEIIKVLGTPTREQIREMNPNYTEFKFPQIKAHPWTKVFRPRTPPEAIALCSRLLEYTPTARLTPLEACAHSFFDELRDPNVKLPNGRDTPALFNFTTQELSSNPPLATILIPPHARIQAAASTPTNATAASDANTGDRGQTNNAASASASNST

Homo sapiens = species on record: Homo sapiens; experiment: Inhibition of human PI3K assessed as reduction in enzyme activity at 5 uM in presence of ATP relative to control
[8] = molecular target: Serine/threonine-protein kinase pim-1 (Homo sapiens) (UniProt P11309); experiment: Inhibition of recombinant full length human His-tagged PIM1 expressed in baculovirus expression system assessed as reduction in enzyme activity at 5 uM in presence of ATP relative to control
Serine/threonine-protein kinase pim-1 (Homo sapiens), sequence (P11309 whole entry, looked up): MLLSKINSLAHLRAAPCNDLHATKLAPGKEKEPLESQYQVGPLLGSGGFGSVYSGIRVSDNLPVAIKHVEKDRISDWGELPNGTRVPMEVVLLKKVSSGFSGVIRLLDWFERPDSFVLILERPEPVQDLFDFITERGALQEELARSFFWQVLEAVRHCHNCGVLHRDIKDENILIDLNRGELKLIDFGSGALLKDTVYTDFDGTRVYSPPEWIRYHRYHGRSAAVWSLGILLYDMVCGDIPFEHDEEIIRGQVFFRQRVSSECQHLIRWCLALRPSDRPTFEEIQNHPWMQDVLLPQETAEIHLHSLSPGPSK

[9] = molecular target: Aurora kinase B (Homo sapiens) (UniProt Q96GD4); experiment: Inhibition of recombinant full length human His-tagged AURKB expressed in baculovirus expression system assessed as reduction in enzyme activity at 5 uM in presence of ATP relative to control
[10] = molecular target: Receptor tyrosine-protein kinase erbB-2 (Homo sapiens) (UniProt P04626); experiment: Inhibition of human His-tagged ERBB2 expressed in baculovirus expression system assessed as reduction in enzyme activity at 5 uM in presence of ATP relative to control; set-up: scale not given: the % may be the effect or the level left
Receptor tyrosine-protein kinase erbB-2 (Homo sapiens), sequence (P04626 whole entry): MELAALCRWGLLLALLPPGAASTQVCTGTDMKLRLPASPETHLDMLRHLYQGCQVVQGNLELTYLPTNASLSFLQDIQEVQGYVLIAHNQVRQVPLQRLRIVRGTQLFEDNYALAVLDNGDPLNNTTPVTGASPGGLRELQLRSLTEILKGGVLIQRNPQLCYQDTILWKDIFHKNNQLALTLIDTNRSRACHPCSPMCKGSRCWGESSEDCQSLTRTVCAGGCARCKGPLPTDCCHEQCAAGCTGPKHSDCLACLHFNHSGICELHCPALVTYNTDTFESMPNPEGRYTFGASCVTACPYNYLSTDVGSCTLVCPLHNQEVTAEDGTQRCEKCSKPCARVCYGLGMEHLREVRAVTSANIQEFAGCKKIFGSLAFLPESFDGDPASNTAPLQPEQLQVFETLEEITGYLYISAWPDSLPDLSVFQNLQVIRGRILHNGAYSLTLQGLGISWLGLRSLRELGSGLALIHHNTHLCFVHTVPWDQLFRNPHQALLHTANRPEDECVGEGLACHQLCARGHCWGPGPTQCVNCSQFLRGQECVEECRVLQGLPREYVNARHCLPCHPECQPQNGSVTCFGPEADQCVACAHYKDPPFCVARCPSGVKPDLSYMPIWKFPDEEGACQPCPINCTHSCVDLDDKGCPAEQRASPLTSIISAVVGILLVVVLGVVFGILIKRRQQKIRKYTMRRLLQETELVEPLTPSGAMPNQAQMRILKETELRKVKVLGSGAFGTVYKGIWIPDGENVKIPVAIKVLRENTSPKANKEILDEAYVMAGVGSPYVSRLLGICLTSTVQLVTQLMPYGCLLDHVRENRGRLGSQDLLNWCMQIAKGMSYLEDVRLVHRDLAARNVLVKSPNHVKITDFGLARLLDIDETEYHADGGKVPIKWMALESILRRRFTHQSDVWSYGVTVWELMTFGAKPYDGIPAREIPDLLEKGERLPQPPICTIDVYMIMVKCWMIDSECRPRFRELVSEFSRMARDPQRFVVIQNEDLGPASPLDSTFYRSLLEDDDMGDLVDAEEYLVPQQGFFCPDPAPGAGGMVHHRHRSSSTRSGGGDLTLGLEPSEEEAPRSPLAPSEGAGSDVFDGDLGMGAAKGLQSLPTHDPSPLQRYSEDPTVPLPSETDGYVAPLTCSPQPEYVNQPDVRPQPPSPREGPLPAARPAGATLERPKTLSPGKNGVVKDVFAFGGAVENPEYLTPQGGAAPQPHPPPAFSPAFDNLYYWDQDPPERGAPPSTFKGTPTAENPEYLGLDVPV

[11] = molecular target: Dual specificity protein kinase CLK4 (Homo sapiens) (UniProt Q9HAZ1); experiment: Inhibition of recombinant full length human GST-tagged CLK4 expressed in baculovirus expression system assessed as reduction in enzyme activity at 5 uM in presence of ATP relative to control
[12] = Growth inhibition of human RPTEC cells after 24 hrs by MTT assay; format: cell-based
[13] = Growth inhibition of human MCF10A cells after 24 hrs by MTT assay; format: cell-based, MCF-10A
NCI-H1299 = experiment: Growth inhibition of human H1299 cells after 24 hrs by MTT assay; format: functional; settings: NCI-H1299, 24 h
PC-3 = experiment: Growth inhibition of human PC3 cells after 24 hrs by MTT assay; format: functional; settings: PC-3, 24 h
DU-145 = experiment: Growth inhibition of human DU145 cells after 24 hrs by MTT assay; format: functional; settings: DU-145, 24 h
U138-MG = experiment: Growth inhibition of human U138MG cells after 24 hrs by MTT assay; format: functional
[14] = molecular target: Serine/threonine-protein kinase pim-1 (Homo sapiens) (UniProt P11309); experiment: Inhibition of human PIM1 assessed as reduction in enzyme activity at 5 uM in presence of ATP relative to control; set-up: scale not given: the % may be the effect or the level left
[15] = molecular target: Epidermal growth factor receptor (Homo sapiens) (UniProt P00533); experiment: Inhibition of human EGFR assessed as reduction in enzyme activity at 5 uM in presence of ATP relative to control; set-up: scale not given: the % may be the effect or the level left
[16] = molecular target: Dual specificity protein kinase CLK2 (Homo sapiens) (UniProt P49760); settings: 5 uM
[17] = molecular target: Tyrosine-protein kinase ABL1 (Homo sapiens) (UniProt P00519); settings: 5 uM
Tyrosine-protein kinase ABL1 (Homo sapiens), sequence (P00519 whole entry): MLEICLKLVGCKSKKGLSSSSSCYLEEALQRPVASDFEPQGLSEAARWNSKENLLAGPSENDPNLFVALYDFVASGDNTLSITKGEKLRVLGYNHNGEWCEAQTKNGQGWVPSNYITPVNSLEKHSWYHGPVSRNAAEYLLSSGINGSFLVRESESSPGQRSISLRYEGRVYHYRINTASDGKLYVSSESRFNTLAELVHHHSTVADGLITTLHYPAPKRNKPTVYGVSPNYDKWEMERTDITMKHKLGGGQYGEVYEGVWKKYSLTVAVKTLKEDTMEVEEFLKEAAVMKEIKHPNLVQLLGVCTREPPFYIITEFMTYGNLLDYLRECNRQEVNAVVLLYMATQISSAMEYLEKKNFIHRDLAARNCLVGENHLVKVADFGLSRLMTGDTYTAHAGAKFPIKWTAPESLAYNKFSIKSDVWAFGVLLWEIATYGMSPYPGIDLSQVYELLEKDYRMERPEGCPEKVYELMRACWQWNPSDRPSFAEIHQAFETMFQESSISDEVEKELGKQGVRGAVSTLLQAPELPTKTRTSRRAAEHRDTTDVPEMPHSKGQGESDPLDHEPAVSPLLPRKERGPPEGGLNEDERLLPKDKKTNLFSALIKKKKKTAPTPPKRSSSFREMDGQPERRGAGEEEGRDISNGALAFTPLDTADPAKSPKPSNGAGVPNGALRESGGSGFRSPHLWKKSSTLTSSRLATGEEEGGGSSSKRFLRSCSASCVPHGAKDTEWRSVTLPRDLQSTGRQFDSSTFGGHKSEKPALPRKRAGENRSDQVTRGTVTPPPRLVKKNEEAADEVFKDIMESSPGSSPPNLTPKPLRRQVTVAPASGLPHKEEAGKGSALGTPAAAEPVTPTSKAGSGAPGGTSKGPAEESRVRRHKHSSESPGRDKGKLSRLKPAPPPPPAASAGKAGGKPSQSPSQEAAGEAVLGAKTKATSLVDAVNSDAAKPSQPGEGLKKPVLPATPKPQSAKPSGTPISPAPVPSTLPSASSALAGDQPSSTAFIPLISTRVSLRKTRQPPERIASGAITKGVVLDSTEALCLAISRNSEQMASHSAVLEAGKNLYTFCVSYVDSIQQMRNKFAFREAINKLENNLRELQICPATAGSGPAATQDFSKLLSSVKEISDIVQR

[18] = molecular target: Serine/threonine-protein kinase Chk2 (Homo sapiens) (UniProt O96017); settings: 5 uM
Serine/threonine-protein kinase Chk2 (Homo sapiens), sequence (O96017 whole entry): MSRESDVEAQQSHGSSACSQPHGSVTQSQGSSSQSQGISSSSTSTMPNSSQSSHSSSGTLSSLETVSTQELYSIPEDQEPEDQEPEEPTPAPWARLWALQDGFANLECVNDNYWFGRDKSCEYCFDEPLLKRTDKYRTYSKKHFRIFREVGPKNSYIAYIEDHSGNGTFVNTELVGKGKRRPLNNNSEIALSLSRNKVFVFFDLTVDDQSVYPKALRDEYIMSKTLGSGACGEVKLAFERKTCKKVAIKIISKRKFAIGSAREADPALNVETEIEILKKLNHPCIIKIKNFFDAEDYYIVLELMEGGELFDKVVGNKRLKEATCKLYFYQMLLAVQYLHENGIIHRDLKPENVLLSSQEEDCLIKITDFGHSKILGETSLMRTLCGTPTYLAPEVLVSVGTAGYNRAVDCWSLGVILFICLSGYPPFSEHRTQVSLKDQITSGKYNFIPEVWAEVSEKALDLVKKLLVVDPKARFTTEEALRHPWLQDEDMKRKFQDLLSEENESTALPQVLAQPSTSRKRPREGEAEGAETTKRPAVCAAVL

[19] = molecular target: Dual specificity protein kinase CLK1 (Homo sapiens) (UniProt P49759); settings: 5 uM
Dual specificity protein kinase CLK1 (Homo sapiens), sequence (P49759 whole entry, looked up): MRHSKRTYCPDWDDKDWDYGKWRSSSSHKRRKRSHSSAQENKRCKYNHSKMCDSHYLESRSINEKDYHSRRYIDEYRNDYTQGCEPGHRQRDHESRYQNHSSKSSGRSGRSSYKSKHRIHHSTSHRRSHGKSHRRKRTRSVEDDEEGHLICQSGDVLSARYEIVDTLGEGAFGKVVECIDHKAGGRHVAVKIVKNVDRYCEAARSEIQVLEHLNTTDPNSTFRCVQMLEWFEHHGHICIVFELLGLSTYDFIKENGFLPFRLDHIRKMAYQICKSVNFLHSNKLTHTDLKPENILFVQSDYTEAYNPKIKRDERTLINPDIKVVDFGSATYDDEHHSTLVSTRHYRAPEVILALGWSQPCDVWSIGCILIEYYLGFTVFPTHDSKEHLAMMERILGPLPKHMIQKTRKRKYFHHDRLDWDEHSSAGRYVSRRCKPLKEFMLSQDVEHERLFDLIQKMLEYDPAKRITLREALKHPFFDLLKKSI

[20] = molecular target: Cyclin-dependent kinase 1/cyclin B1 (Homo sapiens) (UniProt P06493+P14635); settings: 5 uM
786-0 [21] = experiment: cells; settings: Homo sapiens, 786-0, 24 h
786-0 [22] = experiment: cells; settings: Homo sapiens, 786-0, 24 h; remark: listed apart in the source

For `Cc1ccc(S(=O)(=O)NC(=O)c2ccc(Nc3nc(-c4ccc5ccccc5c4)cs3)cc2)cc1`, the inhibition of growth at 25 µM (786-0 [1]) was 87%.
With `CC(=O)OCOC(=O)c1ccc(Nc2nc(-c3ccc4ccccc4c3)cs2)cc1` the inhibition of growth at 25 µM (786-0 [1]) was 45%.
In the case of `O=[N+]([O-])c1cccc(-c2csc(Nc3ccccc3)n2)c1`, the IC50 [2] is reported as greater than 25 µM.
Work on `CC(=O)OCOC(=O)c1ccc(Nc2nc(-c3cccc([N+](=O)[O-])c3)cs2)cc1` yielded an inhibition of growth at 25 µM (786-0 [1]) of 42%.
In the case of `COC(=O)c1ccc(Nc2nc(-c3cccc([N+](=O)[O-])c3)cs2)cc1`, the IC50 [2] is reported as greater than 25 µM.
`N#Cc1ccc(Nc2nc(-c3ccc4ccccc4c3)cs2)cc1` gave an IC50 [2] greater than 50 µM.
With `c1ccc(Nc2nc(-c3ccc4ccccc4c3)cs2)cc1` the IC50 [2] was greater than 50 µM.
`CC(=O)OCOC(=O)c1ccc(Nc2nc(-c3ccsc3)cs2)cc1` showed an inhibition of growth at 25 µM (786-0 [1]) of 48%.
Work on `CS(=O)(=O)NC(=O)c1ccc(Nc2nc(-c3ccc4ccccc4c3)cs2)cc1` yielded an inhibition of growth at 25 µM (786-0 [1]) of 23%.
With `O=C(O)Cc1ccc(Nc2nc(-c3cccc([N+](=O)[O-])c3)cs2)cc1` the IC50 [2] was greater than 50 µM.
For `O=C(O)c1ccc(Nc2nc(-c3cccc(Br)c3)cs2)cc1`, the GI50 (786-0 [3]) was 25 µM and the inhibition [4] was “Active”.
Compound `CC(C)(C)c1csc(Nc2ccc(C(=O)O)cc2)n1` has an IC50 [2] greater than 50 µM.
In the case of `O=C(O)c1ccc(Nc2nc(-c3ccc4ccccc4c3)cs2)cc1O`, the inhibition [5] is reported as 0%, the inhibition [6] is reported as 32% and the inhibition [7] is reported as 41%. The inhibition (Homo sapiens) was 53%, the inhibition [8] was 60% and the inhibition [9] was 62%. It also gave an Activity [10] of 70%, an inhibition [11] of 23% and an inhibition of growth at 25 µM (786-0 [1]) of 87%. The GI50 at 24 h [12] was 27 µM, the GI50 (786-0 [3]) was 5 µM and the GI50 at 24 h [13] was 10 µM. It also gave a GI50 (NCI-H1299) of 9 µM, a GI50 (PC-3) of 7 µM and a GI50 (DU-145) of 20 µM. The GI50 (U138-MG) was 13 µM, the Activity [14] was 60% and the Activity [15] was 21%. It also gave an inhibition [16] of 20 to 30%, an inhibition [17] of 20 to 30% and an inhibition [18] of 20 to 30%. For the same compound, the inhibition [19] was 20 to 30%, the inhibition [20] was 20 to 30% and the EC50 (786-0 [21]) was 4.6 µM. The EC50 (786-0 [22]) was 4.9 µM.
`O=C(O)c1ccc(Nc2nc(-c3ccc(O)cc3O)cs2)cc1` showed an IC50 [2] of 7 µM.
